# Only some compounds are listed: those with a hit (about 2.2% of all), similar ones and a draw of the others.
# ARFGAP1 inh: inhibits rat ARF GTPase activating protein 1 | Q62848 | Arfgap1-stimulated ARF1 GTP hydrolysis, GDP FP detection | inhibition, % at 16.5 µM | 360,000 tested, 0.26% active;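 active means inhibition above a per-plate limit, mean inhibition of low control wells plus 3 SD, cut at about 25% in these data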;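 further: 0% = DMSO wells with enzyme and 100% = wells lacking Arfgap1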
# Target sequence (Q62848 1-136 limits assumed): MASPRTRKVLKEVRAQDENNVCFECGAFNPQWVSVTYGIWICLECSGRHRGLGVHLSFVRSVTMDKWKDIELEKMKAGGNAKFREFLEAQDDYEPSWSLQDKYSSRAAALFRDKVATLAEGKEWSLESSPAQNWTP
#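 Repeats: one replicate per compound; assay system: rat Arfgap1 catalytic domain, aa 1-136; times: enzyme reaction 120 min at 25 °C after 20 min preincubation; detection: FP of antibody-bound GDP Alexa 633 tracer, ex 620/em 688 nm; benchmarks: high control wells lacking Arfgap1, low control full reaction with DMSO; reagent: human ARF1(Δ1-17)-GTP substrate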
# rCAG RNA binder: r(CAG) repeat RNA binding; TO-PRO-1 dye displacement fluorescence; inhibition, % at 3 µM; 370,000 tested, 1.3% active; AID 651821;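 active means inhibition above the plate cutoff, the mean of all test compounds on that plate plus 3 SD, cut at about 35% in these data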;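 further: 0% = DMSO alone and 100% = 100 µM mitoxantrone as full dye displacement; higher means more dye released from RNA so lower well fluorescence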
# ASAP1 inh: inhibitors of human ASAP1 ArfGAP activity | 360,000 tested, 0.19% active | Q9ULH1 | ASAP1-stimulated ARF1 GTP hydrolysis, GDP FP detection | inhibition, % at 16.5 µM | AID 624377; in the data active means inhibition above about 25%;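 further: 0% = vehicle with enzyme and substrate and 100% = no enzyme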
# NadD inh: NadD (S. aureus) enzyme inhibition. purified NadD enzyme, colorimetric absorbance read-out. inhibition, % at 20 µM. 360,000 tested, 0.78% active; in the data active means inhibition above about 26%
# ARFGAP1 inh conf: confirmation of rat ARFGAP1 inhibitors; shares compounds with ARFGAP1 inh; ARFGAP1-stimulated ARF1 GTP hydrolysis, GDP tracer FP; inhibition, % at 16.5 µM; 890 tested, 30% active; AID 651608;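 active means average inhibition over triplicates above the hit cutoff set in the earlier primary screen, cut at about 25% in these data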;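 further: 0% = Arfgap1 plus ARF1-GTP with DMSO and 100% = wells lacking Arfgap1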
# Target sequence (Q62848 whole entry, looked up): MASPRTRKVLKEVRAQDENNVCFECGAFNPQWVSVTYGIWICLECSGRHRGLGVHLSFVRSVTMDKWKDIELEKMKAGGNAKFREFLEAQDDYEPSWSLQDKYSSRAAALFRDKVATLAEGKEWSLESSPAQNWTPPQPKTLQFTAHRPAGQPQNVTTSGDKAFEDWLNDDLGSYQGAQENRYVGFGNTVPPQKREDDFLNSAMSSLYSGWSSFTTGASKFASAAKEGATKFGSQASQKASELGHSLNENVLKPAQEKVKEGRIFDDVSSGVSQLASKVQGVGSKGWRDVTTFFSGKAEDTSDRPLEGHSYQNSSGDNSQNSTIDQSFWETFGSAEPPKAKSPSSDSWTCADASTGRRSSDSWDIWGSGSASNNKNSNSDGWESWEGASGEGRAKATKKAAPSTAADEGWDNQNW
# rCAG bind conf: r(CAG) RNA repeat binding, confirmation; shares compounds with rCAG RNA binder; AID 652065; 4,300 tested, 70% active; TO-PRO-1 dye displacement fluorescence; inhibition, % at 3 µM;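 active means inhibition above a per-plate cutoff, the mean inhibition of sample wells plus 3 SD, cut at about 35% in these data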;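 further: loss of TO-PRO-1 fluorescence as compound displaces dye from 1x1 AA loop RNA; 0% = DMSO only wells and 100% = 100 µM mitoxantrone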
# dCAG dye counter: counter-screen for rCAG RNA binders: DNA CAG dye complex inhibitors | shares compounds with rCAG RNA binder | d(CAG) DNA oligo TO-PRO-1 dye displacement, fluorescence | inhibition, % at 3 µM | 4,300 tested, 94% active;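 active means inhibition above its plate's cutoff, the mean test-well inhibition plus 3 SD, cut at about 4.8% in these data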;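 further: 0% = DNA dye mix with DMSO and 100% = 100 µM mitoxantrone; hits displace the dye from DNA and so lower well fluorescence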
# DNA CAG DR: DNA CAG dye complex inhibition, dose response counter-screen. 250 tested, 20% active. DNA CAG/GTC duplex TO-PRO-1 dye displacement fluorescence. IC50, µM. shares compounds with rCAG RNA binder; in the data active means IC50 below about 10 µM
# Starred values were filed as active, the others as inactive; i = inactive; nt = not tested or not shown.
SMILES,ARFGAP1 inh,rCAG RNA binder,ASAP1 inh,NadD inh,ARFGAP1 inh conf,rCAG bind conf,dCAG dye counter,others
CN(CCc1ccccc1)C(=O)c1ccc2c(c1)ncn2C1CCCCC1,nt,2,nt,nt,nt,nt,nt,
Cc1ccc(C(C)C)c(OCc2ccc(C(=O)N/N=C/c3ccc(O)cc3O)cc2)c1,30*,38*,22,14,32*,32,15*,
COc1ccc(OC)c(/C=C2\Oc3cc(OCC(=O)N4CCC(C(=O)O)CC4)ccc3C2=O)c1,42*,38*,16,3,48*,42*,8.6*,
Cc1ccc(C)c(OCC(=O)Nc2cc(C(=O)O)cc(C(=O)O)c2)c1,-8,2,7,-4,nt,nt,nt,
Cc1ccc(NC(=O)NNC(=O)c2cc3ccccc3cc2O)cc1,9,20,1,3,nt,nt,nt,
O=C(Nc1nc2ccc(SC(F)F)cc2s1)c1ccc(NS(=O)(=O)c2ccc(F)c(F)c2)cc1,26*,62*,19,17,30*,84*,66*,
O=C(O)CC/C(=C\c1ccc(N2CCOCC2)c([N+](=O)[O-])c1)c1nc2ccccc2s1,1,48*,-3,10,nt,66*,25*,
C[C@H](O)[C@@H]1C(=O)N2CCc3c([nH]c4c(-c5ccccc5)cccc34)[C@@H]2C[C@@H]1N(C)CC1CCCCC1,-5,7,-7,nt,nt,nt,nt,
COc1ccc2cc(C(=O)NCCCN3CCCC3=O)[nH]c2c1,-7,-2,-8,-2,nt,nt,nt,
CC1=C(C(=O)N(C(C)C)C(C)C)CC(CC(=O)NC(c2ccccc2)c2ccccc2)C(=O)N1Cc1ccc(C(C)(C)C)cc1 (stereo not drawn),-16,10,2,21,nt,nt,nt,
CSc1ncc(Cl)c(C(=O)Nc2nnc(SC/C=C/c3ccccc3)s2)n1,-4,66*,1,-3,nt,67*,20*,
Cc1ccc(NC(=O)c2cc(NC(=O)C3CC=CCC3C(=O)O)ccc2N2CCOCC2)cc1 (stereo not drawn),-5,19,9,8,nt,nt,nt,
Nn1c(SCC(=O)N2c3ccccc3Sc3ccc(Cl)cc32)nnc1-c1cc(-c2ccc(F)cc2)n[nH]1,nt,19,nt,nt,nt,nt,nt,
C/C(=N\N=C(/N)SC1CC(=O)N(c2ccc(Br)cc2)C1=O)c1cccs1 (stereo not drawn),27*,47*,14,15,21,77*,35*,
COc1ccc(NC(=O)Nc2nnc(-c3ccncc3)s2)cc1,22,42*,-7,9,nt,18,8.9*,
CC(C)=CCC/C(C)=C/Cc1c(O)ccc(C(=O)/C=C/c2ccc(O)cc2)c1O,28*,68*,20,0,26*,39*,24*,
CCOC(=O)C1=C(O)/C(=C\c2ccc(CNC(=O)C(=O)Nc3ccccc3)o2)N=C1C,-8,46*,-3,27,nt,39*,19*,
COC(=O)[C@H](CC(C)C)N(CCCc1cn(CC2CCCCC2)nn1)S(=O)(=O)c1ccccc1Br,nt,4,nt,nt,nt,nt,nt,
COc1ccc(-c2cc(C#N)nc(N3CCN(C)CC3)n2)cc1,-7,-8,11,-21,nt,nt,nt,
C/C(=N\NS(=O)(=O)c1ccc(C(C)(C)C)cc1)c1ccccc1,1,7,12,0,nt,nt,nt,
CCn1c2ccccc2c2cc(NC(=O)COC(=O)c3ccccc3O)ccc21,2,4,-4,14,nt,nt,nt,
O=C(Cc1cccs1)Nc1cccc(-c2nc3cc4ccccc4cc3[nH]2)c1,25*,22,16,19,25*,nt,nt,
CCOC(=O)C1=C(c2ccccc2)N=c2sc(=Cc3cc(OC)c(OC)c(OC)c3)c(=O)n2C1c1cccs1 (stereo not drawn),2,13,-4,2,nt,nt,nt,
O=C(Nc1cccc(Cl)c1)Nc1sccc1-c1nc2ccccc2s1,27*,35*,5,9,12,27,18*,
COc1ccc(-c2cc3c(c4c2ccn4C)C2CCC3C2)cc1OC (stereo not drawn),10,13,11,-6,nt,nt,nt,
SMILES,ARFGAP1 inh,rCAG RNA binder,ASAP1 inh,NadD inh,ARFGAP1 inh conf,rCAG bind conf,dCAG dye counter,others
COc1ccc(NS(=O)(=O)c2ccc3c(c2)[C@H]2C=CC[C@H]2[C@@H](c2ccc(C(=O)O)cc2)N3)cc1,-12,96*,5,30*,nt,92*,67*,
O=S(=O)(O)c1cccc2cccc(Nc3ccccc3)c12,-2,47*,-3,4,nt,64*,25*,
O=C(NC1CCCC1)C1C(c2ccc(C(F)(F)F)cc2)=Nc2ccccc2N1C(=O)c1ccccc1 (stereo not drawn),-12,1,-10,nt,nt,nt,nt,
CCC(Sc1nc2ccsc2c(=O)n1Cc1ccc(C(=O)O)cc1)C(=O)Nc1ccc(Cl)cc1 (stereo not drawn),-12,72*,3,21,nt,70*,34*,DNA CAG DR=i
CCOc1cc(/C=C2\SC(=N)N(c3nccs3)C2=O)ccc1OCCN1CCOCC1,39*,38*,6,-1,43*,37*,11*,
CCCc1cc(=O)oc2cc(C)cc(OCC(=O)NC3CCN(Cc4ccccc4)CC3)c12,-17,-5,0,-5,nt,nt,nt,
Cc1ccc(N2C(=O)[C@@H]3[C@H](C2=O)[C@H]2C=CC=NN2[C@@H]3C(=O)Nc2ccc(Cl)cc2)cc1,9,34,-4,3,nt,nt,nt,
Oc1ccc(/C=C/c2ccc3cccc(O)c3n2)cc1Br,28*,50*,14,15,7,29,14*,
COc1cc(C)ccc1S(=O)(=O)NC(=O)C1(C)CCN1C(=O)c1ccc(C2CCCCC2)cc1 (stereo not drawn),-3,40*,-3,2,nt,38*,8.3*,
O=C(NCc1ccc(F)cc1)c1cccc2c1C(=O)c1ccc(Cl)cc1S2(=O)=O,4,-1,4,nt,nt,nt,nt,
COC(=O)[C@]12C[C@H](CC(=O)N3CCN(C(=O)c4ccco4)CC3)C(=O)N(CCc3ccc(OC)c(OC)c3)C1=C[C@H](C(C)C)O[C@@H]2C1CC1,nt,1,nt,nt,nt,nt,nt,
O=C1CSc2ccc(C(=O)Nc3cccc(S(=O)(=O)Nc4ccc(Br)cc4)c3)cc2N1,33*,39*,15,30,25*,45*,15*,
O=C(Nc1ccc(Cl)c(Cl)c1)c1cccc2c1-c1ccccc1C2=O,nt,10,nt,nt,nt,nt,nt,
CC1(C(=O)NS(=O)(=O)c2ccccc2)CCN1C(=O)Cc1ccccc1 (stereo not drawn),11,2,10,1,nt,nt,nt,
Nc1ncnc2c1ncn2[C@@H]1O[C@H](C(=O)N[C@H](CO)Cc2ccc(O)cc2)[C@@H](O)[C@H]1O,3,1,-6,-1,nt,nt,nt,
